The full list was thinned out, with hits kept by preference.
INS promoter act = TRM-6 insulin promoter activation; TRM-6 cells, insulin promoter eGFP reporter, imaging; plate-scaled: unstimulated 0, stimulated control 100; activation, % at 2 µM; 130,000 compounds, 0.81% hits; AID 1296;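 active means activation at 2 µM above a set limit, confirmed on inspection of the cell images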;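 further: share of cells whose green reporter signal exceeds an intensity cutoff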
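material = TRM-6 human fetal islet cells, insulin promoter–eGFP reporter | input = 1,000 TRM-6 cells seeded per well | benchmarks = stimulated versus unstimulated wells as plate controls | measured by = automated fluorescence imaging of paraformaldehyde-fixed, Hoechst-counterstained cells, green channel | schedule = compound exposure 48 h, 37 °C | reagent = tamoxifen at 0.75 µM added at seeding for reporter induction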
Starred values were filed as active, the others as inactive.

SMILES	INS promoter act
O=[N+]([O-])c1ccc(COc2ccccc2/C=N/O)cc1	528.6*
C=CCOC(=O)C1=C(C)NC(C)=C(C(=O)OCC=C)C1/C=C/c1ccccc1	-30.0
CCNC(=O)COC(=O)CNC(=O)c1cc(Cl)cc([N+](=O)[O-])c1	-5.4
Cc1cc(C)n(-c2nc3c(c(=O)n(C)c(=O)n3C)n2CC(O)COc2ccccc2C)n1 (configuration not stated)	-76.9
Cc1ccc(C(=O)CSc2nnc(-c3ccccc3)o2)cc1	113.3
CCOc1ccc(NC(=O)C(C)Oc2ccccc2C(=O)Nc2ccc(C)c(Cl)c2)cc1 (configuration not stated)	-7.7
O=C(Cn1cnnn1)Nc1ccccc1Cc1ccccc1	20.0
S=c1[nH]nc(-c2ccco2)n1Cc1ccccc1	407.1*
CCn1c(CSCc2ccc(F)cc2)nnc1SCC(=O)N1CCN(c2ccccc2)CC1	94.6*
CCOc1ccc(-c2cc(C(=O)OC)[nH]n2)cc1	0.0
CCN1CCS/C1=C/C=C/C1=[N+](CC)CCS1	233.3*
Cc1cc(C)n2nc(CC(=O)NCc3ccc(F)cc3)nc2n1	-7.1
Cc1c(NS(=O)(=O)N2CCCCC2)c(=O)n(-c2ccccc2)n1C	7.1
CCC(C)(C)NC(=O)C(c1ccccc1)N(Cc1cccs1)C(=O)Cn1nnc2ccccc21 (configuration not stated)	-4.8
Cc1ccc(S(=O)(=O)N2CCOCC2)cc1NC(=O)Cn1ccsc1=N	-5.4
CCn1ncc(Cl)c1C(=O)NC(=S)Nc1c(C)cc(C)cc1[N+](=O)[O-]	292.9*
COc1cc(OC)nc(NC2OC(=O)c3ccccc32)n1 (configuration not stated)	-47.2
CC1CC(C)(C)NC(=S)N1CCCC(=O)N1CCN(c2ccc(F)cc2)CC1 (configuration not stated)	-2.7
CCOc1ccccc1OCC(=O)Nc1nnc(COC)s1	-8.6
O=[N+]([O-])c1ccc(COc2ccc(CNc3ccccc3)cc2)cc1	0.0
Cc1cc(C)n(-c2cc(=O)n(C)c(=O)n2C)n1	-3.2
CCCC12CN3CC(CCC)(CN(C1)C3C(O)C(O)C(O)CO)C2=O (configuration not stated)	3.8
O=C(c1ccccc1C(=O)N1CCN(c2ccccc2F)CC1)N1CCN(c2ccccc2F)CC1	0.0
O=C(CSc1ccc(-c2ccco2)nn1)Nc1ccccc1	-75.0
O=C(Nc1cccnc1)c1ccc(COc2ccccc2Cl)o1	0.0
SMILES	INS promoter act
CCCNc1c(F)c(F)c2c(C)c3ccccc3nc2c1F	160.0*
O=C(NCc1ccccn1)c1ccc(Cl)cc1Cl	272.2
O=C(C/C=N\OCc1ccc([N+](=O)[O-])cc1)Nc1ccc(F)cc1F	-5.6
COc1cccc(CN2CCC(C(=O)N3CCN(c4ccccc4F)CC3)CC2)c1OC	-8.3
COCCCn1c(-c2ccsc2)nc2c1c(=O)[nH]c(=O)n2Cc1ccccc1	-8.3
Cc1cccc2c1N1C(=O)c3c(C(=O)O)cccc3C1CC2C (configuration not stated)	132.6
CC(C)(C)OC(=O)N1CCN(c2ccc(CNC(=O)c3ccc(Cl)cc3)cc2)CC1	0.0
COc1ccc(/C=N/NC(=O)CCNc2n[nH]c(=O)[nH]c2=O)c(OC)c1	-2.7
CC(=NCCCN(C)C)C1=C(O)c2ccccc2C1=O	-6.5
CCOC(=O)CNC(=O)CSc1nc2nc(C)c(Br)cc2[nH]1	-9.1
O=C(NCC1CCCO1)C1CC(c2ccccc2Cl)=NO1 (configuration not stated)	2.8
COc1cccc(CNC(=O)C2CCN(S(=O)(=O)N3CCC4(CC3)OCCO4)CC2)c1	172.2
Nn1c(Cc2ccccc2)n[nH]c1=S	485.7*
COC(=O)c1ccncc1C(=O)Nc1ccc(F)cc1	-7.1
O=C(NCc1ccc2c(c1)OCO2)c1ccc(C2SCC(=O)N2Cc2ccco2)cc1 (configuration not stated)	-22.2
COc1ccc(S(=O)(=O)N2CCCC(C(=O)Nc3cccnc3)C2)cc1Cl (configuration not stated)	-7.7
O=C(Nc1nnc(SCc2ccc(F)cc2)s1)C1CC(=O)N(Cc2ccccc2)C1 (configuration not stated)	-1.3
NS(=O)(=O)c1ccc(CCNC(=O)C2CCN(S(=O)(=O)c3cnc[nH]3)CC2)cc1	4.5
O=C(COC(=O)c1cccs1)Nc1ccc(S(=O)(=O)N2CCOCC2)cc1	-2.9
COC(=O)c1ccc(COC(=O)CNS(=O)(=O)c2ccc(C)cc2)cc1	-73.0
FC(F)(F)c1cnc(Sc2nnc(-c3cccs3)n2CC2CCCO2)c(Cl)c1 (configuration not stated)	-8.1
Cc1ccnc(SCC(=O)O)n1	-3.2
O=C(Nc1ccc(Cl)c([N+](=O)[O-])c1)c1cnccn1	0.0
COC(=O)Nc1ccccc1C(=O)N1CCC(O)(c2ccc(Cl)cc2)CC1	0.0
COc1ccc(CCNC(=O)C2CCCN(c3nn4c(=O)cc(C)nc4s3)C2)cc1OC (configuration not stated)	3.4
SMILES	INS promoter act
Cc1cc(C(=O)CSc2nnc(N)s2)c(C)n1CCc1ccc(F)cc1	0.0
O=C(NC1CCN(C(=O)Nc2ccccc2Cl)CC1)c1ccccc1	-7.1
O=C(CN1C(=O)c2cccc3cccc1c23)N1CCN(Cc2ccc3c(c2)OCO3)CC1	500.0*
O=C(O)c1cc(/C=N\O)ccc1OCc1ccccc1	1.8
COC(=O)c1cn(C(=O)c2ccc(C)c(C)c2)c2ccccc12	5.6
O=C(NCc1cccnc1)c1ccc(NC(=O)c2ccco2)cc1	-79.0
COc1ccc(NC(=O)CSc2n[nH]c(N)n2)cc1OC	331.6*
CCN1C2=C(C(=O)CCC2)C(c2ccc(O)cc2)C2=C1CCCC2=O	194.4
O=C(c1ccco1)N1CCN(C(c2coc3ccc(Cl)cc3c2=O)c2nnnn2C2CCCC2)CC1 (configuration not stated)	0.0
Cc1cc(N2CCN(S(=O)(=O)c3ccc(Cl)cc3)CC2)c2ccccc2n1	100.0*
Cn1c(SCC(=O)NCc2ccco2)nnc1-c1ccc(S(=O)(=O)N2CCOCC2)cc1	-6.1
CCCCN(C(=O)NC(=O)Nc1c(C)cc(C)cc1C)S(C)(=O)=O	163.6*
CC1(C(=O)O)Oc2cccnc2NC1=O (configuration not stated)	409.1*
Cc1cccc(OCC(=O)N(C)CCc2ccccn2)c1	357.1
COc1ccc(/C=C2\CC/C(=C\c3ccc(OC)cc3OC)C2=O)c(OC)c1	526.7*
CNC(=O)CSCc1c(F)cccc1Cl	-81.2
O=C(COC(=O)CCOc1ccccc1)Nc1ncc(Cl)cc1Cl	0.0
COc1ccc(CCn2c(C)nc3c(c(=O)c4ccccc4n3C)c2=O)cc1	-3.2
NNC(=O)[C@H]1C[C@@H]1c1ccccc1	6.7
Cc1ccc(C)c(NC(=O)c2ccc[n+](Cc3ccc([N+](=O)[O-])cc3)c2)c1	233.3*
Cc1cc(=O)oc(C)c1C(=O)NCCCN1CCN(c2ccc(F)cc2)CC1	9.1
COc1ccc(-c2nc(O)c3cnccn23)cc1	0.0
COCCNC(=O)C(OC(=O)CC1Sc2ccccc2NC1=O)c1ccccc1 (configuration not stated)	414.3*
CCOC(=O)c1ccc(NC(=S)Nc2ccccn2)cc1	4.3
COc1cc(S(=O)(=O)N2CCOCC2)cc(C(=O)c2nccn2C)c1OC	9.1
OCCN1CCN(c2ncnc3sc(-c4ccccc4)cc23)CC1	0.0
CN1CCN(c2ncccc2S(=O)(=O)N2CCCCC2)CC1	347.6

Source: PubChem BioAssay
